Test results from ChEMBL document CHEMBL4513216, “Probing the Open Global Health Chemical Diversity Library for Multistage-Active Starting Points for Next-Generation Antimalarials” (ACS Infect Dis, 2020).

Assay: Toxicity liver stage against HepG2, at 10uM
Type: cell-based
Set-up: test concentration 10 uM, cell line HepG2-A16-CD81EGFP
Settings: human, HepG2-A16-CD81EGFP cells; read-out: INHIBITION
Summary of the method: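 Uninfected HepG2-A16-CD81EGFP cells, 3 × 10^3 per well, 1536-well, plated on prespotted compound at 10 μM final, parasite-free screening media added to match infected plates; puromycin 10 μM positive, DMSO 0.5% negative; run in parallel with 48 h PbLuc assay at 37 °C, 5% CO2; viability by CellTiter-Glo luminescence, normalized to controls.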

| SMILES | cytotoxicity at 10 µM |
| --- | --- |
| Cn1ccnc1CN1C(=O)CO[C@H]2CN(Cc3ccc(F)c(F)c3)C[C@H]21 | -2.83% |
| Cc1cccc(O[C@H]2COCCN(C3CCOCC3)C2)n1 | 9.09% |
| COc1ccc(CN2CCOC[C@H](Oc3cccnc3)C2)cc1 | -4.03% |
| CCN(CC)C1(Cc2cc(CC(C)C)on2)COC1 | 2.23% |
| COc1ccc(CNC[C@H]2Cn3ccnc3CO2)cn1 | 8.73% |
| CO[C@H]1COCCN(C(=O)c2ccc(C#N)cc2)C1 | 4.94% |
| CCN(CC)S(=O)(=O)c1ccc2c(c1)N(Cc1ccncc1)C(=O)CS2 | -5.62% |
| CC(=O)c1ccc(N2CCN(C(=O)c3cnn4c3OCCC4)CC2)cc1 | 8.44% |
| O=C(Nc1cnc(Oc2ccccc2)nc1)C1CC1 | 0.174% |
| Cc1ccc(C(=O)NCCn2nc(-n3cncn3)ccc2=O)c(C)c1 | -1.25% |
| CS(=O)(=O)NCc1cncc2c1CCN(C(=O)c1ccccn1)C2 | 0.734% |
| O=C(c1ccco1)N1Cc2nccn2CC(Cn2ncccc2=O)C1 (stereo unspecified) | 5.09% |
| O=C(c1cnccn1)N1CCC2(CCN(Cc3ccsc3)CC2)CC1 | 1.2% |
| CCS(=O)(=O)Nc1ccc2oc(C)c(C(=O)OC)c2c1 | 5.87% |
| O=C(CCn1ccnc1)N1CCC(c2nnc(-c3ccccn3)o2)CC1 | 3.29% |
| O=C(O)[C@H]1OCC(=O)N(Cc2cccc(F)c2)[C@@H]1c1ccc(Cl)cc1 | 8.9% |
| CN1C[C@@H](C(=O)NC(C)(C)C)[C@@]2(CCc3ccccc3C(=O)N2)C1 | -3.79% |
| Cc1cnc(CC2COCCN(C(=O)CN3CCOCC3)C2)cn1 (stereo unspecified) | 9.07% |
| Cc1c(CN2CCCC(O)C2)[nH]c2ccc(F)cc12 (stereo unspecified) | 9.35% |
| Cc1cc(Oc2ccccc2)nc(C2CCCCN2)n1 (stereo unspecified) | -2.64% |
| CC(C)S(=O)(=O)N1C[C@@H](c2ccccc2)[C@H]2[C@H]1CCCCCN2C | 0.247% |
| CN(CCc1ccccn1)C(=O)Nc1cc(C(F)(F)F)c[nH]c1=O | 17.2% |
| O=S(=O)(c1ccccc1)N1CCCC(Cn2cncn2)C1 (stereo unspecified) | -4.28% |

| SMILES | cytotoxicity at 10 µM |
| --- | --- |
| CCC1CN(CC(=O)NC2(C#N)CCCC2)CCN1CCOC (stereo unspecified) | 4.56% |
| COCCNC(=O)c1ccc(NCc2csc(C)n2)cc1Cl | 6.81% |
| N#Cc1cccnc1N1CCC(Nc2ccccc2)C1 (stereo unspecified) | -3.37% |
| COC(=O)C1CN(Cc2ccn(-c3ccc(F)cc3)n2)C[C@@H](C)O1 (stereo partly specified) | -4.52% |
| N#CC1(NC(=O)c2nccc3ccccc23)CCC2(CC1)OCCO2 | 2.48% |
| COc1ccc2c(c1)CN(c1nc(C)cc(C)n1)CC2 | -0.734% |
| CCN(CC)c1ccc(CNC(=O)c2cccc(C)n2)cn1 | 9.47% |
| Cc1nc(C)c(C(=O)N(C)Cc2cnn(C)c2)s1 | -1.57% |
| CCOCCNC(=O)Cc1cccc(I)c1 | 9.62% |
| Cc1ccc(N2CCCC(N(C)Cc3cc(C)on3)C2)nn1 (stereo unspecified) | 17.5% |
| CCCNC(=O)Cn1cc(C#N)c(=O)c2cc(Br)ccc21 | -0.842% |
| Cc1cnn(CC2CCCCN2CC(=O)Nc2nncs2)c1 (stereo unspecified) | -0.208% |
| COc1c(C2CCCN2C(=O)c2ccoc2)c(C)nn1C (stereo unspecified) | 4% |
| CC(C)c1nnc(CNc2ccc(SC(F)(F)F)cc2)o1 | 11.5% |
| CCN(C(c1cccnc1)c1ccc(F)cc1F)S(C)(=O)=O (stereo unspecified) | 10.8% |
| Cc1ccc(C(=O)N2CCCN(C)c3ccc(F)cc32)o1 | -5.26% |
| CCC(CC)(CC(=O)OC)NC(=O)Nc1nnc(-c2ccccn2)s1 | -8.68% |
| CC(C)Oc1cccc(CNC(=O)N2CCC(N3CC=CC3)C2)c1 (stereo unspecified) | 0.477% |
| Cc1cnn(CC2CCCCN2C(=O)c2ccc(C#N)c(C)n2)c1 (stereo unspecified) | -1.18% |
| Cn1[nH]c(C2CC2)c(-c2ccc3c(c2)OCO3)c1=N | -47.5% |
| O=C(Nc1cccc(Cn2cccn2)c1)N1CCCC(N2CCCC2)C1 (stereo unspecified) | 4.13% |
| CSCCC(NC(=O)c1ccccc1)C(=O)N(C)Cc1ccsc1 (stereo unspecified) | 7.17% |
| CC(NC(=O)C1CC1)C(=O)N(C)Cc1ccsc1 (stereo unspecified) | 3.64% |

| SMILES | cytotoxicity at 10 µM |
| --- | --- |
| Cc1cccc(NS(=O)(=O)c2ccc(C#N)nc2)c1C#N | 0.0489% |
| NC(=O)C1CCN(Cc2ccc(S(=O)(=O)N3CCCC3)o2)CC1 | 1.04% |
| Cc1ccc2cccc(S(=O)(=O)N(C)CC3CCN(C)C3)c2n1 (stereo unspecified) | 1.5% |
| CC(C)(C)CCN1CCN(Cn2nccc2-c2cccnc2)CC1 | 23.2% |
| Cc1ccc(CCNC(=O)NC2CCN(CC(F)(F)F)C2=O)cn1 (stereo unspecified) | 4.75% |
| O=C1COC2(CCN(c3ccccn3)CC2)CN1Cc1ccccn1 | -0.861% |
| CCn1cc2c(n1)C(COC)CN(C(=O)COc1ccccc1C)C2 (stereo unspecified) | 0.719% |
| Cc1ncoc1C(=O)N1CCn2c(COCC3CC3)cnc2C1C (stereo unspecified) | -1.67% |
| COc1ccc(OC)c(-n2cnnc2C)c1 | 1.24% |
| Cc1cccc(-n2cc(CNc3ncnc4c3CCNCC4)cn2)c1 | 3.96% |
| COCc1cc(CNCc2c(C)n(CC(C)C)c3ccccc23)n[nH]1 | 12% |
| CC(C)[C@H]1CN(Cc2c[nH]nn2)C[C@@H]1NC(=O)C1CCOCC1 | 22.3% |
| CSCC[C@@H](CO)n1ccnc1-c1ccc(C)o1 | 7.02% |
| O=C(CN1CCC(c2ccccc2)CC1)NCc1cc2n(n1)CCNC2 | 3.03% |
| COc1ccc(CN2CCn3cncc3C2)cc1Cn1cncn1 | 7.55% |
| CC(C)c1nc(CNc2nccc(CCC(F)(F)F)n2)cs1 | 1.24% |
| O=C(c1ccncc1Cl)N1CCN(Cc2ccco2)C(CCO)C1 (stereo unspecified) | -9.84% |
| Cc1ncsc1CN1CCN(C)C2(CCC(=O)N(CCO)CC2)C1 (stereo unspecified) | -9.8% |
| CCCn1cc(NC(=O)NCC2CCS(=O)(=O)C2)nn1 (stereo unspecified) | 0.186% |
| O=C1CC2(CCN(Cc3ccc(C(F)(F)F)nc3)CC2)CN1 | -6.33% |
| CNC(=O)c1ccc(-n2c(COCC(=O)O)nc3c(C)cccc32)o1 | -3.33% |
| O=C(c1cc(Cn2ccc3ccccc32)[nH]n1)N1CCOCC1 | -1.01% |
| CC(C)(O)CCc1ccc(C(=O)NCCC2CCCOC2)cc1 (stereo unspecified) | 0.782% |

| SMILES | cytotoxicity at 10 µM |
| --- | --- |
| CN(CCc1nc2cc(Cl)ccc2[nH]1)C(=O)c1ncn[nH]1 | -53.7% |
| CCCS(=O)(=O)N[C@H]1CN(c2ncccc2C(N)=O)C[C@@H]1C(C)C | 5.78% |
| CCOCCn1nc(C)cc1C(=O)N1CC[C@@](O)(COC)C(C)(C)C1 | -1.66% |
| CN(CCCC1CCCO1)S(=O)(=O)NCc1ccccc1 (stereo unspecified) | 2.2% |
| CCN(CC1CCCN(CCc2cccc(OC)c2)C1)C(=O)CN(C)C (stereo unspecified) | 9.05% |
| Cc1cccc(OC2(C(=O)O)CCN(C(=O)CCc3ccco3)CC2)c1 | 4.3% |
| Cc1ncc(C(=O)N2CCCC(C(=O)CCc3ccccc3)C2)s1 (stereo unspecified) | 19.4% |
| Cc1nc(CN(C)C(=O)c2ccc(Cn3cnnn3)cc2)cs1 | -15.4% |
| Cc1cc(N2CCC3(CCCN(CCO)C3=O)C2)nc2cc(Cl)ccc12 (stereo unspecified) | 3.72% |
| CCc1nc(NC2CCCN(C(=O)C3CC3)C2)c2cnn(C)c2n1 (stereo unspecified) | -1.05% |
| Cc1cc(C)n(CC(C)NC2CCN(Cc3cccnc3)CC2)n1 (stereo unspecified) | 2.45% |
| Cc1ccc(C(=O)N2CCCC3(C2)C(=O)N(C)c2ccccc23)c(=O)[nH]1 (stereo unspecified) | -7.52% |
| CC(=O)N1CCCC(C(=O)N2CCN(c3cnn(C)c(=O)c3)CC2)C1 (stereo unspecified) | 0.761% |
| CCc1cc(N[C@H]2CCC[C@H]2CO)n2nc(C)c(C)c2n1 | 3.41% |
| CCOCC1CCN(C(=O)C(c2ccccc2F)N(C)C)CC1 (stereo unspecified) | 5.06% |
| Cc1cc(NCCNc2ncccc2C)n2nc(C)cc2n1 | 2.41% |
| CS(=O)(=O)N(Cc1ccon1)c1ccc(F)cc1 | 2.24% |
| CC(C)(C)OC(=O)NC1CCCN(Cc2cccs2)C1 (stereo unspecified) | -40.7% |
| Cc1nc(N2CCN(C(=O)c3ccccc3)CC2)cc(-n2ccnc2)n1 | 0.0237% |
| CC(C)Nc1cc(N2CCC(n3cc(C4CCCC4)nn3)CC2)ncn1 | 7.81% |
| CCC(C)c1ccc(NC(=O)C2CCN(C(=O)COC)CC2)cc1 (stereo unspecified) | -3.16% |
| Cc1cc(CN[C@@H](C)C(N)=O)c(C)s1 | -6.55% |
| CC(C)C(C)N(Cc1ccccn1)Cc1ccco1 (stereo unspecified) | -1.99% |

| SMILES | cytotoxicity at 10 µM |
| --- | --- |
| O=C1Nc2ccccc2C12CCCN(Cc1ccncc1)C2 (stereo unspecified) | 4.32% |
| O=C(c1cnc2ccccc2c1)N1CCCC(O)(CN2CCCC2)C1 (stereo unspecified) | 9.27% |
| CNC(=O)c1noc(Cn2ncc3ccccc3c2=O)n1 | -5.35% |
| c1ccc(-n2ccc(CNC3CCc4ncnn4C3)n2)cc1 (stereo unspecified) | -2.57% |
| Cc1cnn(CC2CCCN2C(=O)c2ccc(-n3cccn3)nc2)c1 (stereo unspecified) | -15.7% |
| CCCc1nnc(NC(=O)Cc2c(C)nc(C)[nH]c2=O)s1 | -10.7% |
| Cc1cc(NC(=O)CN(C)C2CCCN(c3cccnn3)C2)n(C)n1 (stereo unspecified) | -12.4% |
| CN1CCC(NC(=O)NCCNc2ccccn2)CC1 | -1.72% |
| COc1ccc(CNCC2CCN(CC(C)O)CC2)c2ccccc12 (stereo unspecified) | -11.5% |
| CCc1ccc(C(=O)N2CCN(CC(C)O)CC2)o1 (stereo unspecified) | -8.18% |
| COc1cccc2cc(CNC(C)(C)C(=O)N3CCC(O)CC3)oc12 | -12.2% |
| Cc1cc(C2CCCN(CCCS(=O)(=O)c3ccccc3)C2)n[nH]1 (stereo unspecified) | -7.64% |
| Cn1cnnc1C1CCCN(C(=O)c2cc(Cl)c3c(c2)OCO3)C1 (stereo unspecified) | -1.08% |
| CCOc1ccccc1-c1cc(N)[nH]n1 | 5.75% |
| Cc1oncc1C(=O)NCc1cc(=O)n2c(n1)CN(C)CCC2 | 5.02% |
| Cn1nc(C2CNCCO2)cc1CCOc1ccc(Cl)cc1 (stereo unspecified) | -7.72% |
| CN(C)C[C@@H]1CCC[C@@H]2CN(c3ncccn3)C[C@@H]21 | 5.85% |
| Cc1nc(CN2C[C@@H]3CN(C(=O)c4cccn4C)C[C@@H]3C2)cs1 | 0.346% |
| Cc1ccc(CN2C[C@@H]3C[C@H](C(=O)NCC4CC4)N(C)[C@@H]3C2)o1 | -3.63% |
